4 compounds from ChEMBL document CHEMBL1136421, “New tetrahydrobenzindoles as potent and selective 5-HT(7) antagonists with increased In vitro metabolic stability” (Bioorg Med Chem Lett, 2003) can be followed below.

SMILES strings stand for the structures.

In assay [1] the target is T1, 5-hydroxytryptamine receptor 7 (Homo sapiens, UniProt P34969). Nature of the assay: Ability to displace the radioligand [3H]5-carboximidotryptamine ([3H]-5-CT) from cloned human 5-hydroxytryptamine 7 receptor expressed in COS-7 cells. Format: cell-based. The essentials: (§1)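 Displacement of [3H]5-CT from cloned human 5-HT7 receptor expressed in COS-7 cells. Affinity reported as pKi, given as mean ± SE of 8–12 values.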
T1 sequence (P34969 whole entry): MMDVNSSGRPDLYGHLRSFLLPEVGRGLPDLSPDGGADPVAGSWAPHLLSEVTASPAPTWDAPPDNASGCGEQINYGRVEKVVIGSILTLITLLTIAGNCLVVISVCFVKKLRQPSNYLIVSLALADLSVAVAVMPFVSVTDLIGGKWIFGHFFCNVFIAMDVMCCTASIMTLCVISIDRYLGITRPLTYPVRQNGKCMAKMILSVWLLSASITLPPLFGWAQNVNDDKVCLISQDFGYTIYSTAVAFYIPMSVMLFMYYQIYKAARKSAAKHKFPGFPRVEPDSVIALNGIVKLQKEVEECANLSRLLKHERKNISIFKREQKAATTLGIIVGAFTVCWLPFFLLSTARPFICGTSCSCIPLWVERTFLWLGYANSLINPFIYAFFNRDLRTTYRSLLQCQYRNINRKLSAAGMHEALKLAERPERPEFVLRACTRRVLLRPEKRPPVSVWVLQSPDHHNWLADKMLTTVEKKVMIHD

The target of assay [2] is T2, Serotonin 2 (5-HT2) receptor (Rattus norvegicus, UniProt P30994+P08909+P14842). Nature of the assay: Binding affinity towards 5-hydroxytryptamine 2 receptor by the displacement of [3H]ketanserin in rat cerebral cortex membrane. Format: cell membranes. The procedure, abridged: (§2)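 Displacement of [3H]ketanserin from rat cerebral cortex membranes at the 5-HT2 site. Affinity reported as pKi, given as mean ± SE of 8–12 values.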
For orientation: In a radioligand displacement assay an active substance lowers the binding of a labelled ligand.

Assay [3] has as its target 5-hydroxytryptamine receptor 1B (Homo sapiens, UniProt P28222). Nature of the assay: Binding affinity towards 5-HT1B receptor by the displacement of [3H][…]] in human recombinant receptors in mammalian cell.
In assay [4] the target is T2, Serotonin 2 (5-HT2) receptor. Nature of the assay: Binding affinity towards 5-HT2 receptor by the displacement of [3H]-ketanserin] in rat cerebral cortex. Format: tissue-based. The essentials: as §2
Assay [5] deals with 5-hydroxytryptamine receptor 4 (Cavia porcellus, UniProt O70528). Nature of the assay: Binding affinity towards 5-HT4 receptor by the displacement of [3H]GR-113808 in guinea-pig striatum. Format: tissue-based. The procedure, abridged: (§3)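 Radioligand displacement binding at the named receptor preparation. Affinity reported as pKi, given as mean ± SE of 8–12 values.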
5-hydroxytryptamine receptor 4, sequence (O70528 whole entry): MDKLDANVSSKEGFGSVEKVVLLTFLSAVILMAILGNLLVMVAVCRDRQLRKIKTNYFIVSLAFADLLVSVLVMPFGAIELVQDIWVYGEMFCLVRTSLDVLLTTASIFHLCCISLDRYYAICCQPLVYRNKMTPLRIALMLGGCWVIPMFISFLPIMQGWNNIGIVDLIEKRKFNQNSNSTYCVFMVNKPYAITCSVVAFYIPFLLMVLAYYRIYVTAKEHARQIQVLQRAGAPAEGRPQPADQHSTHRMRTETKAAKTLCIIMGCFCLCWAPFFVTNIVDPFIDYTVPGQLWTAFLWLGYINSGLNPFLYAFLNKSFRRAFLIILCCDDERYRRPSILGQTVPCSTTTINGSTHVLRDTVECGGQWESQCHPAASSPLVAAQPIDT
In assay [6] the target is T3, 5-hydroxytryptamine receptor 2C (Homo sapiens, UniProt P28335).
T3 sequence (P28335 whole entry): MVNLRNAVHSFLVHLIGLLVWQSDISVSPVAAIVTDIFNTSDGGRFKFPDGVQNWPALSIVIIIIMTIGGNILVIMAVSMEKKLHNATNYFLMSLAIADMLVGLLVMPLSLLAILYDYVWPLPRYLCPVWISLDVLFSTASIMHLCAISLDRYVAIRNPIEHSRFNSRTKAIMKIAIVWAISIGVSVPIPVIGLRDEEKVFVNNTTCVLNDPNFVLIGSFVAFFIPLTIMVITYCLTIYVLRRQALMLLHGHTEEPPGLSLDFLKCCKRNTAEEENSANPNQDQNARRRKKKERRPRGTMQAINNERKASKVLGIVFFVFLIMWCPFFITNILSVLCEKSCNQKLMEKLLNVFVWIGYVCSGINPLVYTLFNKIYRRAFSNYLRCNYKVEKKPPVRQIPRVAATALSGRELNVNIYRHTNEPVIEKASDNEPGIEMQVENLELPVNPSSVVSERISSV
Nature of the assay: Binding affinity towards 5-HT2C receptor by the displacement of [3H]mesulergine] in human recombinant receptors in mammalian cell. The essentials: as §3

For assay [7], the target named is Serotonin 3 (5-HT3) receptor. Nature of the assay: Binding affinity towards 5-HT3 receptor by the displacement of [3H]GR-65630] in human recombinant receptors in mammalian cell. Format: protein-complex assay. The essentials:
as §3

For assay [8], the target named is T1, 5-hydroxytryptamine receptor 7. Nature of the assay: Binding affinity towards 5-HT7 receptor by the displacement of [3H]-5-CT] in human recombinant receptors in mammalian cell. The essentials:
as §1

The target of assay [9] is 5-hydroxytryptamine receptor 6 (Homo sapiens, UniProt P50406). Nature of the assay: Binding affinity towards human recombinant 5-hydroxytryptamine 6 receptor by the displacement of [3H]-5-CT].
5-hydroxytryptamine receptor 6, sequence (P50406 whole entry): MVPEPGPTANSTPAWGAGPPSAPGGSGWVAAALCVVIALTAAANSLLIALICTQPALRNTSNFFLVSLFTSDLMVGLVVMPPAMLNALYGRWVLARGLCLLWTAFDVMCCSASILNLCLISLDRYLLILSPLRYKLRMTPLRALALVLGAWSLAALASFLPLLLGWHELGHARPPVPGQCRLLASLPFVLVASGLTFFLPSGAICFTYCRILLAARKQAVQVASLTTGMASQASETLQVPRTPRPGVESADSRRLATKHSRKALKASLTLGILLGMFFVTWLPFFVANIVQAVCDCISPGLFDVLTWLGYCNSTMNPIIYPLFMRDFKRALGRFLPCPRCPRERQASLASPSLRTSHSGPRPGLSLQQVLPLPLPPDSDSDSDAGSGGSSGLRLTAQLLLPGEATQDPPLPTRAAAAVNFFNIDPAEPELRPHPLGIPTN
Assay [10] has as its target T4, 5-hydroxytryptamine receptor 1A (Homo sapiens, UniProt P08908).
T4 sequence (P08908 whole entry): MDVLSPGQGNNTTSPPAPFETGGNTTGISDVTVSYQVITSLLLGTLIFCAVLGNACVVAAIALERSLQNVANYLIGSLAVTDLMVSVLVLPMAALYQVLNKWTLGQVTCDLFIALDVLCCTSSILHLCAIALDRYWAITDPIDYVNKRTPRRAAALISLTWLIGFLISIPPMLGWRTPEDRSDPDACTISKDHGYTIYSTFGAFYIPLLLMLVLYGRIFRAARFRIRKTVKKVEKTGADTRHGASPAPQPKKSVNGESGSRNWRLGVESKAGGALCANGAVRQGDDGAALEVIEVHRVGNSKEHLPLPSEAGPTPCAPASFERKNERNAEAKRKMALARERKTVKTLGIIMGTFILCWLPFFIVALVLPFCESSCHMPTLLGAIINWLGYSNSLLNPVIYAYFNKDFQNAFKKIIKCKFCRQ
Nature of the assay: Binding affinity towards 5-HT1A receptor by the displacement of [3H]-8-OH-DPAT] in human recombinant receptors in mammalian cell. The essentials: as §3

5-hydroxytryptamine receptor 1B, sequence (P28222 whole entry): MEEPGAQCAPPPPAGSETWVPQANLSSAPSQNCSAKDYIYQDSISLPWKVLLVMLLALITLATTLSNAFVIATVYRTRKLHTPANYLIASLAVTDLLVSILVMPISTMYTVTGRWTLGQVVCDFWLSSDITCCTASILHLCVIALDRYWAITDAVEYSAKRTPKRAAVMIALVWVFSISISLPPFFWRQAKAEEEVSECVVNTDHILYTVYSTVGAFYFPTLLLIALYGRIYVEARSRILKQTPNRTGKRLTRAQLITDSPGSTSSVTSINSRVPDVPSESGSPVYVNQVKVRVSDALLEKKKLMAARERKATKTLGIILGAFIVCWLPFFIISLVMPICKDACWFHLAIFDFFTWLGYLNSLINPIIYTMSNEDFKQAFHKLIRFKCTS

On to `O=C1Nc2ccc(Cl)c3c2C1(CCCCN1CC=C(c2ccccc2)CC1)CCC3` (stereo not given), for which the Ki (commonly the equilibrium dissociation constant of an inhibitor or competing ligand from its target) in [1] is 5.01 nM. Also, the Log Ki in assay [2] was over -6.5.
`O=C1Nc2ccc(Cl)c3c2C1(CCCCN1CC=C(c2ccc(Cl)cc2)CC1)CCC3` (stereo not given): the Ki is over 1000 nM in [3]; over 1000 nM in assay [5]; over 1000 nM in assay [6]; 7.24 nM in [1]; 7.24 nM in [8]; over 1000 nM in [9]. Also, in assay [10], the Ki was 316 nM. Further, the Log Ki in assay [4], in [7] and in assay [2] was over -6 each time.
In [2], `O=C1Nc2cccc3c2C1(CCCCN1CC=C(c2ccc(F)cc2)CC1)CCC3` (stereo not given) had a Log Ki of over -7.18.
In turn, `O=C1Nc2ccc(Cl)c3c2C1(CCCCN1CC=C(c2ccc(F)cc2)CC1)CCC3` (stereo not given) had a Ki in [1] of 2.04 nM. Besides, in assay [2], the Log Ki is over -6.64.
